Results reported in ChEMBL document CHEMBL4431325, “Design and Synthesis of Orally Bioavailable 4-Methyl Heteroaryldihydropyrimidine Based Hepatitis B Virus (HBV) Capsid Inhibitors” (J Med Chem, 2016).

How the values were obtained:
[1] = Intrinsic clearance in mouse liver microsomes at 1 uM preincubated for 10 mins followed by NADPH addition measured up to 30 mins by LC-MS/MS analysis; type: ADME, Microsome; settings: read-out: CLH
[2] = Intrinsic clearance in human liver microsomes at 1 uM preincubated for 10 mins followed by NADPH addition measured up to 30 mins by LC-MS/MS analysis; type: ADME, Microsome; settings: read-out: CLH
[3] = Oral bioavailability in CD-1 mouse plasma administered as single dose by LC-MS/MS analysis; type: ADME, organism-based
Procedure, shortened: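 CD-1 mice (18-25 g) were used, with three mice per time point. The i.v. dose (5 mg/kg) was given in 6% Solutol/ethanol (1:1) plus 94% saline, and the oral dose (50 mg/kg) in 1% RC591. Blood was sampled at nine (i.v.) or eight (p.o.) time points into heparin. Plasma was analysed by LC-MS/MS, and parameters including F were derived noncompartmentally.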

[4] = Drug uptake in CD-1 mouse heart at 5 mg/kg, iv or 50 mg/kg, po administered as single dose by LC-MS/MS analysis; type: ADME, organism-based; settings: in vivo
[5] = Cmax in CD-1 mouse plasma at 50 mg/kg, po administered as single dose by LC-MS/MS analysis; type: ADME, organism-based; design: dose 50 mg/kg, route oral
[6] = Volume of distribution at steady state in CD-1 mouse plasma at 5 mg/kg, iv administered as single dose by LC-MS/MS analysis; type: ADME, organism-based; settings: read-out: Vdss
[7] = Half life in CD-1 mouse plasma at 5 mg/kg, iv administered as single dose by LC-MS/MS analysis; type: ADME, organism-based
[8] = Cmax in CD-1 mouse plasma at 5 mg/kg, iv administered as single dose by LC-MS/MS analysis; type: ADME, organism-based; design: dose 5 mg/kg, route intravenous
[9] = AUC (0 to t) in CD-1 mouse liver at 50 mg/kg, po administered as single dose by LC-MS/MS analysis; type: ADME, organism-based; settings: in vivo
[10] = Half life in CD-1 mouse plasma at 50 mg/kg, po administered as single dose by LC-MS/MS analysis; type: ADME, organism-based
[11] = Cmax in CD-1 mouse liver at 50 mg/kg, po administered as single dose by LC-MS/MS analysis; type: ADME, organism-based; design: dose 50 mg/kg, route oral
[12] = Clearance in CD-1 mouse plasma at 5 mg/kg, iv administered as single dose by LC-MS/MS analysis; type: ADME, organism-based
[13] = AUC (0 to t) in CD-1 mouse plasma at 5 mg/kg, iv administered as single dose by LC-MS/MS analysis; type: ADME, organism-based; settings: in vivo
[14] = Drug uptake in CD-1 mouse lung at 5 mg/kg, iv or 50 mg/kg, po administered as single dose by LC-MS/MS analysis; type: ADME, organism-based; settings: in vivo
[15] = in vivo; settings: CD-1, mouse, other tissue, po, 50 mg/kg
[16] = AUC (0 to t) in CD-1 mouse plasma at 50 mg/kg, po administered as single dose by LC-MS/MS analysis; type: ADME, organism-based; settings: in vivo
[17] = Oral bioavailability in CD-1 mouse plasma at 50 mg/kg administered as single dose by LC-MS/MS analysis; type: ADME, organism-based
[18] = Drug uptake in CD-1 mouse brain at 5 mg/kg, iv or 50 mg/kg, po administered as single dose by LC-MS/MS analysis; type: ADME, organism-based; settings: in vivo
[19] = Drug metabolism in mouse liver microsomes assessed as aromatization of dihydropyrimidine core at 1 uM preincubated for 10 mins followed by NADPH addition measured up to 30 mins by LC-MS/MS analysis; type: ADME, Microsome; settings: 0.5 h
[20] = Stability in CD-1 mouse liver by LC-MS/MS analysis; type: ADME, tissue-based
[21] = Drug metabolism in human liver microsomes assessed as aromatization of dihydropyrimidine core at 1 uM preincubated for 10 mins followed by NADPH addition measured up to 30 mins by LC-MS/MS analysis; type: ADME, Microsome; settings: 0.5 h

| CLint scaled at 1 µM [1] | Compound | also measured |
| --- | --- | --- |
| 79 mL/min/kg | COC(=O)C1=C(COC2CCOC2)NC(c2nccs2)=NC1(C)c1ccc(F)cc1 (stereo unspecified) |  |
| 85 mL/min/kg | COC(=O)C1=C(C)NC(c2nccs2)=NC1(C)c1ccc(Cl)cc1 (stereo unspecified) |  |
| 83 mL/min/kg | COC(=O)C1=C(CN2CCC(O)C2)NC(c2nccs2)=NC1(C)c1ccc(F)cc1 (stereo unspecified) |  |
| 90 mL/min/kg | COC(=O)C1=C(CN2CC(F)(F)C[C@H]2C(=O)OC)NC(c2nccs2)=N[C@@]1(C)c1ccc(F)cc1 | CLint scaled at 1 µM [2]: 23 mL/min/kg |
| 81 mL/min/kg | COC(=O)C1=C(CN2CCNC(=O)C2)NC(c2nccs2)=NC1(C)c1ccc(F)cc1 (stereo unspecified) |  |
| 69 mL/min/kg | COC(=O)C1=C(Cn2ccnc2)NC(c2nccs2)=NC1(C)c1ccc(F)cc1 (stereo unspecified) |  |
| 89 mL/min/kg | COC(=O)C1=C(CN2CCCC(F)(F)C2)NC(c2nccs2)=NC1(C)c1ccc(F)cc1 (stereo unspecified) |  |
| 80 mL/min/kg | COC(=O)C1=C(CN2CCOC[C@H]2C(=O)O)NC(c2nccs2)=N[C@@]1(C)c1ccc(F)cc1 | CLint scaled at 1 µM [2]: 4.1 mL/min/kg |
| 57 mL/min/kg | COC(=O)C1=C(C)NC(c2nccs2)=NC1(C)c1ccc(S(C)(=O)=O)cc1 (stereo unspecified) |  |
| 88 mL/min/kg | COC(=O)C1=C(CN2CCC(C(F)(F)F)C2)NC(c2nccs2)=NC1(C)c1ccc(F)cc1 (stereo unspecified) |  |
| 14 mL/min/kg | COC(=O)C1=C(CN2CCC[C@H]2C(=O)O)NC(c2nccs2)=N[C@@]1(C)c1ccc(F)cc1 | CLint scaled at 1 µM [2]: 2.3 mL/min/kg |
| 88 mL/min/kg | COC(=O)C1=C(CN2CCOCC2(C)C)NC(c2nccs2)=NC1(C)c1ccc(F)cc1 (stereo unspecified) |  |
| 89 mL/min/kg | COC(=O)C1=C(CN2CCC(F)(F)C2)NC(c2nccs2)=NC1(C)c1ccc(F)cc1 (stereo unspecified) |  |
| 61 mL/min/kg | COC(=O)C1=C(CN2CCOC[C@@H]2C(=O)O)NC(c2nccs2)=N[C@@]1(C)c1ccc(F)cc1 |  |
| 60 mL/min/kg | COC(=O)C1=C(CN2CCC[C@@H]2C(=O)O)NC(c2nccs2)=N[C@@]1(C)c1ccc(F)cc1 |  |
| 6 mL/min/kg | CC1(c2ccc(F)cc2)N=C(c2nccs2)NC(CN2CCOCC2)=C1C(=O)O (stereo unspecified) |  |
| 75 mL/min/kg | COC(=O)C1=C(C)NC(c2nccs2)=NC1(C)c1ccc(C#N)cc1 (stereo unspecified) |  |
| 83 mL/min/kg | COC(=O)C1=C(C)NC(c2nccs2)=NC1(C)c1ccc(F)c(F)c1 (stereo unspecified) |  |
| 81 mL/min/kg | COC(=O)C1=C(CN2CCOCC2)NC(c2nccs2)=N[C@@]1(C)c1ccc(F)cc1 | bioavailability [3]: 1.5% |

| CLint scaled at 1 µM [1] | Compound | also measured |
| --- | --- | --- |
| 59 mL/min/kg | CC1(c2ccc(F)cc2)N=C(c2nccs2)NC(CN2CCOCC2)=C1C(N)=O (stereo unspecified) |  |
| 81 mL/min/kg | COC(=O)C1=C(COCC(F)(F)F)NC(c2nccs2)=NC1(C)c1ccc(F)cc1 (stereo unspecified) |  |
| 39 mL/min/kg | COC(=O)C1=C(CN2CCNCC2)NC(c2nccs2)=NC1(C)c1ccc(F)cc1 (stereo unspecified) |  |
| 80 mL/min/kg | COC(=O)C1=C(CN2CCOCC2=O)NC(c2nccs2)=NC1(C)c1ccc(F)cc1 (stereo unspecified) |  |
| 88 mL/min/kg | COC(=O)C1=C(CN2CC(OC)C2)NC(c2nccs2)=NC1(C)c1ccc(F)cc1 (stereo unspecified) |  |
| 77 mL/min/kg | CNC(=O)C1=C(CN2CCOCC2)NC(c2nccs2)=NC1(C)c1ccc(F)cc1 (stereo unspecified) |  |
| 88 mL/min/kg | CC(C)OC(=O)C1=C(CN2CCOCC2)NC(c2nccs2)=NC1(C)c1ccc(F)cc1 (stereo unspecified) |  |
| 84 mL/min/kg | COC(=O)C1=C(CN2CC3CC2CO3)NC(c2nccs2)=NC1(C)c1ccc(F)cc1 (stereo unspecified) |  |
| 79 mL/min/kg | COC(=O)C1=C(CN2CCCS2(=O)=O)NC(c2nccs2)=NC1(C)c1ccc(F)cc1 (stereo unspecified) |  |
| 24 mL/min/kg | COC(=O)C1=C(COC(C(=O)O)C(F)(F)F)NC(c2nccs2)=NC1(C)c1ccc(F)cc1 (stereo unspecified) |  |
|  | COC(=O)C1=C(C)NC(c2ncc(F)cc2F)=N[C@H]1c1ccc(F)cc1Cl | Drug metabolism [19]: Metabolite_Detected; Stability [20]: Unstable; Drug metabolism [21]: Metabolite_Detected |
| 66 mL/min/kg | COC(=O)C1=C(CN2CCS(=O)(=O)CC2)NC(c2nccs2)=NC1(C)c1ccc(F)cc1 (stereo unspecified) |  |
| 42 mL/min/kg | COC(=O)C1=C(CN(C)C2(C(=O)O)CC2)NC(c2nccs2)=NC1(C)c1ccc(F)cc1 (stereo unspecified) |  |
| 79 mL/min/kg | CC1(c2ccc(F)cc2)N=C(c2nccs2)NC(CN2CCOCC2)=C1C#N (stereo unspecified) |  |
| 81 mL/min/kg | COC(=O)C1=C(CN2CCC(O)CC2)NC(c2nccs2)=NC1(C)c1ccc(F)cc1 (stereo unspecified) |  |
| 88 mL/min/kg | COC(=O)C1=C(CN2CCCCC2)NC(c2nccs2)=NC1(C)c1ccc(F)cc1 (stereo unspecified) |  |
| 88 mL/min/kg | COC(=O)C1=C(CN2CCC(F)(F)CC2)NC(c2nccs2)=NC1(C)c1ccc(F)cc1 (stereo unspecified) |  |
| 89 mL/min/kg | COC(=O)C1=C(CN2CCOCC2)NC(c2nccs2)=N[C@@]1(C)c1ccc(F)c(F)c1 |  |
| 89 mL/min/kg | CC1(c2ccc(F)cc2)N=C(c2nccs2)NC(CN2CCOCC2)=C1c1ncco1 (stereo unspecified) |  |

| Compound | CLint scaled at 1 µM [1] | also measured |
| --- | --- | --- |
| COC(=O)C1=C(CN2CC(F)(F)C[C@H]2C(=O)O)NC(c2nccs2)=N[C@@]1(C)c1ccc(F)cc1 | 84 mL/min/kg | Drug uptake [4]: Not Active; Cmax [5]: 2470 ng/mL; Vd [6]: 0.22 L/kg; half-life [7]: 10.8 min; CLint scaled at 1 µM [2]: 12 mL/min/kg; Cmax [8]: 12400 ng/mL; AUCt [9]: 107000 µg/L/h; half-life [10]: 48 min; Cmax [11]: 41200 ng/mL; clearance [12]: 55.3 mL/min/kg; AUCt [13]: 1500 µg/L/h; Drug uptake [14]: Not Active; Kp [15]: 20; AUCt [16]: 5420 µg/L/h; bioavailability [17]: 36%; Drug uptake [18]: Not Active |
